From the array DNA melting data of Ke et al. (doi:10.1101/2024.01.08.574731)

How the values were obtained:
[1] = folding enthalpy; higher = less favourable; fluorescence melt of hairpins on a sequencing array, two-state fit; conditions: sodium 0.088 M
How it was run: (§1)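 Library hairpins on a sequenced MiSeq flow cell carried annealed Cy3 and quencher oligos, and their Cy3 fluorescence was imaged in 50 mM Na-HEPES pH 8.0 with 25 mM NaCl, in 2.5 °C steps up to 60 °C. Signals were normalised to Cy3 before quenching and to control constructs. Melting temperature and folding enthalpy were obtained from bootstrapped two-state fits, combined by inverse-variance weighting across four replicates, and the fitted temperatures were then raised by 9.35 °C to match UV melts.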

[2] = melting temperature; fluorescence melt of hairpins on a sequencing array, two-state fit, raised by 9.35 °C to match UV melts; conditions: sodium 0.088 M
How it was run: as §1

| Sequence | folding enthalpy [1] [kcal/mol] | Tm [2] [°C] |
| --- | --- | --- |
| GTCCAAACGAAAGTTGAC (((..(((....)))))) | -16.8 | 31.6 |
| GATCTTAGAAAAGATC ((((((....)))))) | -21.6 | 36.4 |
| TTGCAGAAATGCAA (((((....))))) | -20.8 | 42.3 |
| GCTGCGCGAAAGCTCAGC ((((.((....)).)))) | -35.4 | 64.4 |
| GCCATACGAAAGTACGGC (((.(((....))).))) | -37 | 51.5 |
| GACCGCGGAAACGCGGCC (.(((((....))))).) | -10.1 | 52.5 |
| GTAATCCCGAAAGGGTAC (((..(((....)))))) | -11.1 | 27.5 |
| GTTATATCGAAAGATAAC (((..(((....)))))) | -11.2 | 27.7 |
| GATCGTCACTACGATC ((((((....)))))) | -46.1 | 55 |
| GCATTGCGAAAGCGATGC ((((.((....)).)))) | -38 | 67.5 |
| GGTGCAGGAAACTGCATC (.(((((....))))).) | -22.4 | 53 |
| CGACCGGAAACGGTTTCG ((((((....)))..))) | -10.3 | 33.5 |
| GGATGAGGAAACTCACCC ((.((((....)))).)) | -22.3 | 39.6 |
| GGTTTACGAAAGTAGACC (((.(((....))).))) | -34.9 | 51 |
| GATCAGAGACTGATC ((((((...)))))) | -31.4 | 48 |
| GCACATCCGAAAGGATGC (((..(((....)))))) | -8.29 | 37.4 |
| GCGGAGCGAAAGCACGGC ((.(.((....)).).)) | -9.69 | 45.5 |
| GTCTGGAAACAGAC (((((....))))) | -27.8 | 52.4 |
| GATCTCTCTAGAGATC ((((((....)))))) | -37.4 | 56.3 |
| GCACGGGGAAACTCGTGC (((((.(....).))))) | -45.9 | 60.5 |
| GGTCTTCGAAAGAACACC (((.(((....))).))) | -26.6 | 32.6 |
| GCTTCGCGAAAGCGTCGC ((..(((....)))..)) | -15.6 | 41.4 |
| GTCGGGGGAAACTCCGGC (.(((.(....).))).) | -29.9 | 47.2 |

| Sequence | folding enthalpy [1] [kcal/mol] | Tm [2] [°C] |
| --- | --- | --- |
| GTTTTCACGAAAGTGAAC (((..(((....)))))) | -10.3 | 35.4 |
| GACTGAGCGAAAGCTGTC (((..(((....)))))) | -12.7 | 44.1 |
| GACTACGAAAGTACGGTC ((((((....)))..))) | -20.4 | 32 |
| GGGGCAGGAAACTGCTCC ((.((((....)))).)) | -36.6 | 60.2 |
| GGCATAGCGAAAGCTGCC (((..(((....)))))) | -31.4 | 59.2 |
| GCGCATGGAAACACACGC (((..((....))..))) | -19.4 | 29.6 |
| GCTGAGCGAAAGCATAGC (((..((....))..))) | -18.9 | 50 |
| GTCTGCGAAAGCAAAGAC ((((((....)))..))) | -19.1 | 50.1 |
| GCAAGCGAAAGCTCATGC ((((((....)))..))) | -12.5 | 35.2 |
| GCGGGTGGAAACGCTCGC (((.(.(....).).))) | -24.6 | 52.1 |
| GCTATGCGAAAGCTTGGC ((.(.((....)).).)) | -24.6 | 42.1 |
| GAGCCAGGAAACCAGCTC ((((..(....)..)))) | -24.6 | 34.9 |
| GCAATCGAAAGATGATGC ((((((....)))..))) | -18.6 | 32.5 |
| GTGTGTGAAAACACAC ((((((....)))))) | -36.7 | 64.3 |
| GCCAGTGGAAACACTGAC (.(((((....))))).) | -15.8 | 46.1 |
| CGACTCGGAAACGACTCG (((.(((....))).))) | -30.6 | 34.2 |
| GTCAAAGGAAACTTCGAC (((.(((....))).))) | -19.4 | 31.1 |
| GTAAGGCGAAAGCCATAC (((.(((....))).))) | -15.3 | 44.8 |
| GCTCGCGAAAGCGGAGC ((((((....))).))) | -22.9 | 67.9 |
| GCGGGCTTCCGC ((((....)))) | -21.2 | 61 |
| GGTCCGGGAAACCGAACC (((.(((....))).))) | -29.1 | 46.8 |
| GATCGAAGGGTCGATC ((((((....)))))) | -31.6 | 50.6 |
| GGCAACGAAAGTTATGCC ((((((....)))..))) | -24.2 | 46.3 |

| Sequence | folding enthalpy [1] [kcal/mol] | Tm [2] [°C] |
| --- | --- | --- |
| GCGCGGCGAAAGCGGAGC ((.(.((....)).).)) | -22.5 | 60.4 |
| GCTAACGGAAACGTCAGC (((.(((....))).))) | -26.6 | 42.1 |
| GGGACACCGAAAGGTCCC (((..(((....)))))) | -27.7 | 51.4 |
| GATCCTATTCAGGATC ((((((....)))))) | -44 | 52.6 |
| GGCCCAGGAAACCGAGCC (((.(.(....).).))) | -15.7 | 36.9 |
| GTATACGAAAGTATCTAC ((((((....)))..))) | -18.6 | 32.5 |
| GGCCGGTCGAAAGACGCC (((..(((....)))))) | -21.9 | 48.4 |
| GATCACAAGGTGATC ((((((...)))))) | -38.4 | 58.4 |
| GATCCTCGCGAGGATC ((((((....)))))) | -43.4 | 60.4 |
| GCAAACCGAAAGGTGTGC (((.(((....))).))) | -37.6 | 57.3 |
| TCAGAGAAATCTGA (((((....))))) | -9.32 | 27.6 |
| GAGCACGAAAGTGTCTC ((((((....))).))) | -23.3 | 53.2 |
| GCGAATTGTCGC ((((....)))) | -17 | 46 |
| GAAAAGCGAAAGCTGTTC (((.(((....))).))) | -18 | 44.9 |
| GTTCATCGAAAGATAAAC (((.(((....))).))) | -18.1 | 31.5 |
| GCCGACGAAAGTCCCGGC ((((((....)))..))) | -20.9 | 49.6 |
| GTAGCCGAAAGGCACTAC ((((((....)))..))) | -12.5 | 48.5 |
| GTTACTCGAAAGAGAAC (((.(((....)))))) | -13.7 | 31.5 |
| GCGTTAGAACGC ((((....)))) | -20.3 | 52.8 |
| GAAGCGGGAAACCGCTCC (.(((((....))))).) | -10.3 | 42.5 |
| GCGGTGCGAAAGCATTGC ((..(((....)))..)) | -22.4 | 59.2 |
| GCCACCGAAAGGTAGGGC ((((((....)))..))) | -27.6 | 52.7 |
| GCACAGCGAAAGCGGCGC ((.(.((....)).).)) | -28.6 | 63.7 |

| Sequence | folding enthalpy [1] [kcal/mol] | Tm [2] [°C] |
| --- | --- | --- |
| CGCGGAAAGGTCCGCG ((((((....)))))) | -45.8 | 61.9 |
| GCTACGCGAAAGCGACGC ((..(((....)))..)) | -15.1 | 40.2 |
| GATGTACGAAAGTAATC (((.(((....)))))) | -21.1 | 35.8 |
| GTTCCCGGAAACGGAAAC (((.(((....))).))) | -24.4 | 41.1 |
| GATCTAAACCTAGATC ((((((....)))))) | -33.8 | 39.3 |
| GTACGAGGAAACTTGTGC (.((.((....)).)).) | -16.8 | 33 |
| GCCCATCGAAAGATAGGC (((.(((....))).))) | -30.5 | 47.2 |
| GGGAACGCGAAAGCGCCC (((..(((....)))))) | -16.4 | 46.5 |
| GCCAGCGAAAGCTTGGGC ((((((....)))..))) | -26.7 | 52.5 |
| GTTAGCCGAAAGGCCAAC (((.(((....))).))) | -16 | 40.3 |
| GCGCTGCGAAAGCCGGGC ((.(.((....)).).)) | -20.5 | 50.9 |
| GTACAGGGAAACCTGTGC (.(((((....))))).) | -20.9 | 49.8 |
| GGTCTTGGAAACAAAACC (((.(((....))).))) | -14.5 | 29.6 |
| GATGTCCGAAAGGAATC (((.(((....)))))) | -13.5 | 31.5 |
| GTGGTGGGAAACCGCCAC ((((.((....)).)))) | -40.2 | 61.9 |
| GCTAAGGGAAACCCTAGC ((((.((....)).)))) | -32.5 | 42.7 |
| GTGTCGTCGAAAGACCAC (((..(((....)))))) | -19.2 | 38.4 |
| GGATTCGGAAACGAGTTC (.(.(((....))).).) | -18.1 | 28.7 |
| GACGTACGAAAGTATGTC (((.(((....))).))) | -43.4 | 54.6 |
| GTAGGAGGAAACTTCTAC ((((.((....)).)))) | -27 | 37.4 |
| GAACCCGGAAACGGATTC (((.(((....))).))) | -21 | 41.5 |
| GTCACGGGAAACCGTAAC ((.((((....)))).)) | -16.5 | 36.1 |
| GATGACGAAAGTCAATC ((((((....))).))) | -16.2 | 43.7 |
